The values below come from ChEMBL document CHEMBL3826936, “Alkyne-substituted diminazene as G-quadruplex binders with anticancer activities” (Eur J Med Chem, 2016).

Molecules are shown by their SMILES. Calls of active or inactive are those of the source. The calls are words filed in the database; no cut-off is given here.

Experiment [1] can be described thus: Stabilization of c-MYC template Pu27 mutant DNA (unknown origin) assessed as inhibition of Taq polymerase-mediated polymerization/extension of Pu27 mutant and Pu27rev oligomers at 1 to 25 uM preincubated for 6 hrs followed by Taq polymerase addition by PCR stop assay.
Experiment [2] is described as follows: Binding affinity to 5'-FAM/3'-TAMRA labeled c-MYC 22-mer G-quadruplex DNA (unknown origin) assessed as change in melting temperature at 4 uM after 12 hrs by TR-FRET assay. The method, boiled down:
(§1)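 Dual-labeled FAM/TAMRA oligos diluted to 800 nM in 60 mM potassium cacodylate (pH 7.2), annealed 10 min at 85 °C and cooled to room temperature. Mixed 1:1 with ligand at […] in the same buffer. Equilibrated at least 12 h at 4 °C. ΔT1/2 taken as melting temperature with minus without ligand, in triplicate, averaged.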
For orientation: Time-resolved FRET reads energy transfer from a long-lived donor to a nearby acceptor.

Experiment [3] in a line: Binding affinity to wild type Bcl2 27-mer G-quadruplex DNA (unknown origin) by isothermal titration calorimetry. In general terms: ITC needs no label: the signal is the heat of the interaction.
Experiment [4] in a line: Selectivity ratio of Kd for 8-bp AT rich duplex DNA (unknown origin) to Kd for wild type Bcl2 27-mer G-quadruplex DNA (unknown origin).
The nature of experiment [5]: Binding affinity to 5'-FAM/3'-TAMRA labeled F21T 21-mer G-quadruplex DNA (unknown origin) assessed as change in melting temperature at 4 uM after 12 hrs by TR-FRET assay. The essentials: as §1
Experiment [6] in a line: Antiproliferative activity against human PC3 cells assessed as cell viability at 20 uM after 72 hrs by WST-1 assay relative to control. The class given is functional. Particulars: PC-3, 72 h, read-out: Activity. The essentials: (§2)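 Cells seeded in 96-well plates the afternoon before treatment, at numbers keeping them in log-phase growth; about 18 h later, compounds semi-serially diluted in DMSO then growth medium and added. Incubation 72 h, then WST-1 added and plates read after 4 more hours at 37 °C. GI50 derived from curve fits; viability expressed relative to DMSO control.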

Experiment [7] is described as follows: Binding affinity to 5'-FAM/3'-TAMRA labeled 26-mer duplex DNA (unknown origin) assessed as change in melting temperature at 4 uM after 12 hrs by TR-FRET assay.
Experiment [8] is described as follows: Binding affinity to wild type c-MYC 24-mer G-quadruplex DNA (unknown origin) by isothermal titration calorimetry.
A short description of experiment [9]: Selectivity ratio of Kd for 8-bp AT rich duplex DNA (unknown origin) to Kd for wild type c-MYC 24-mer G-quadruplex DNA (unknown origin).
Experiment [10] in a line: Binding affinity to 5'-FAM/3'-TAMRA labeled c-kit2 26-mer G-quadruplex DNA (unknown origin) assessed as change in melting temperature at 4 uM after 12 hrs by TR-FRET assay. The essentials: as §1
Experiment [11] in a line: Binding affinity to 5'-FAM/3'-TAMRA labeled k-RAS21R 21-mer G-quadruplex DNA (unknown origin) assessed as change in melting temperature at 4 uM after 12 hrs by TR-FRET assay. The method, boiled down: as §1
Experiment [12] is described as follows: Binding affinity to 8-bp AT rich duplex DNA (unknown origin) by isothermal titration calorimetry.
A short description of experiment [13]: Antiproliferative activity against human OVCAR3 cells after 72 hrs by WST-1 assay. The experiment is classed as functional. The note with it: OVCAR-3, 72 h. The method, boiled down: as §2
For orientation: Tetrazolium dyes change colour on reduction, which living cells bring about.

The subject of the next experiment is MDA-MB-231. As to the kind of experiment: Antiproliferative activity against human MDA-MB-231 cells assessed as cell viability at 20 uM after 72 hrs by WST-1 assay relative to control. The experiment is classed as functional. The note with it: MDA-MB-231, 72 h, read-out: Activity. The essentials: as §2
Experiment [14] can be described thus: Stabilization of c-MYC Pu27 G-quadruplex DNA (unknown origin) assessed as inhibition of Taq polymerase-mediated polymerization/extension of Pu27 and Pu27rev oligomers at 10 uM preincubated for 6 hrs followed by Taq polymerase addition by PCR stop assay.
A short description of experiment [15]: Stabilization of c-MYC template Pu27-13,14 mutant DNA (unknown origin) assessed as inhibition of Taq polymerase-mediated polymerization/extension of Pu27-13,14 mutant and Pu27rev oligomers at 25 uM preincubated for 6 hrs followed by Taq polymerase addition by PCR stop assay.

On to `N=C(N)c1ccc(/N=N/Nc2ccc(C(=N)N)cc2)cc1` [DIMINAZENE], for which the inhibition result in [1], in experiment [14] and in [15] was “Active” throughout. Besides, the ΔTm (as a rule, the change in melting temperature against a reference sample) in [2] was 18.3 °C; in experiment [5], 16.6 °C; in experiment [7] it was 6.8 °C; in [10], 11.7 °C; in experiment [11], 24.1 °C. Further, the Kd (usually the free concentration of one partner at which half of the binding sites on the other are occupied at equilibrium, for simple one-to-one binding) was 1 nM in experiment [3], 1 nM in [8] and 1000 nM in [12]. For the same molecule, the Selectivity ratio in [4] and in [9] was 1000 in each case. For the same molecule, the viability at 20 µM (in experiment [6]; in the experiment on MDA-MB-231) was at least 75% each time. In experiment [13], the GI50 (in general, the concentration at which growth is held to half of that of the control) was over 25000 nM.
